Active and inactive are the calls of the source. No cut-off for these calls is given here.
How the values were obtained:
[1] = target: Amyloid-beta precursor protein (Homo sapiens) (UniProt P05067); assay: Neuroprotective activity against amyloid beta (25 to 35)-induced cell death in human SH-SY5Y cells assessed as cell viability at 2 uM after 24 hrs by MTT assay relative to control; type: functional, cell-based
[2] = target: Amyloid-beta precursor protein (Homo sapiens) (UniProt P05067); assay: Neuroprotective activity against amyloid beta (25 to 35)-induced cell death in human SH-SY5Y cells assessed as cell viability at 0.4 uM after 24 hrs by MTT assay relative to control; type: functional, cell-based
[3] = Antioxidant activity assessed as reduction of TPTZ-Fe3+ to TPTZ-Fe2+ at 0.15 to 1.5 mM after 5 mins by FRAP assay; type: functional
[4] = target: Amyloid-beta precursor protein (Homo sapiens) (UniProt P05067); assay: Neuroprotective activity against amyloid beta (25 to 35)-induced cell death in human SH-SY5Y cells assessed as cell viability at 0.08 uM after 24 hrs by MTT assay relative to control; type: functional, cell-based
[5] = target: Amyloid-beta precursor protein (Homo sapiens) (UniProt P05067); assay: Neuroprotective activity against amyloid beta (25 to 35)-induced cell death in human SH-SY5Y cells assessed as cell viability at 10 uM after 24 hrs by MTT assay relative to control; type: functional, cell-based
[6] = system: Radical scavenging activity; assay: Antioxidant activity assessed as 300 uM DPPH free radical scavenging activity under dark condition after 30 mins by microplate reader analysis; type: functional
How it was run: (§1)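 Compounds at final 6.25, 12.5, 25, 50, 75 and 100 μM mixed with DPPH (final 150 or 300 μM) in EtOH containing 5% DMSO; EtOH/5% DMSO control. A517 read at steady state after 30 min at room temperature in the dark. Triplicate tests averaged.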

[7] = system: Radical scavenging activity; assay: Antioxidant activity assessed as 150 uM DPPH free radical scavenging activity under dark condition after 30 mins by microplate reader analysis; type: functional; how it was run: as §1
[8] = Antioxidant activity assessed as reduction of TPTZ-Fe3+ to TPTZ-Fe2+ after 5 mins by FRAP assay; type: functional
How it was run: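 Working reagent prepared fresh from TPTZ solution, TPTZ diluent and detective buffer (1:10:1 v/v), prewarmed to 37 °C. Samples at 0.15–1.5 mM (5 μL) mixed with 180 μL reagent and held 5 min at 37 °C, then A593 read. Activity expressed as FeSO4 equivalents from a FeSO4 standard curve (0.15–5.00 mM).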

Sequence of Amyloid-beta precursor protein (Homo sapiens) (P05067 whole entry): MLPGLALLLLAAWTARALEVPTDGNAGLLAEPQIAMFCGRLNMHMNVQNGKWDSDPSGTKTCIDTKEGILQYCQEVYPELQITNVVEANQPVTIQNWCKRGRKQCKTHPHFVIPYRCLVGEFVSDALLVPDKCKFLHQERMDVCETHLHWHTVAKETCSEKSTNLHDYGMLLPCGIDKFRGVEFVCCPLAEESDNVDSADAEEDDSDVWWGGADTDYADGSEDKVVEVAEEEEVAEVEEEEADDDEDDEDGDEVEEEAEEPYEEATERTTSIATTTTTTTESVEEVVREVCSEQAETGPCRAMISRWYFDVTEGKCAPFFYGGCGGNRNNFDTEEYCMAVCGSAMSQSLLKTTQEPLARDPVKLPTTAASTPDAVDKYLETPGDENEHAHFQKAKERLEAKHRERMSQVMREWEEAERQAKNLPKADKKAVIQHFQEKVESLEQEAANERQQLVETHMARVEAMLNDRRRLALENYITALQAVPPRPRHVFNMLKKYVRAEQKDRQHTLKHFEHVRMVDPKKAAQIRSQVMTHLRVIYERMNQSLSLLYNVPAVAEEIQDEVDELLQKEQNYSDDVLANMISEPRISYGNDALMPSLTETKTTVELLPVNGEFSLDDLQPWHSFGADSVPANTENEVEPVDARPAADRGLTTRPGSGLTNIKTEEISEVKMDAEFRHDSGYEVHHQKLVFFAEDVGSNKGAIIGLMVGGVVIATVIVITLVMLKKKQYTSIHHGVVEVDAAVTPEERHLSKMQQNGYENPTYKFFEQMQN

Compound | Activity [1] | Activity [2] | Activity [3] | Activity [4] | Activity [5] | IC50 [6] | IC50 [7] | Activity [8]
OC[C@H](Cc1ccc2c(c1)OCO2)[C@H](CO[C@@H]1O[C@H](CO[C@@H]2O[C@@H](CO)[C@H](O)[C@H]2O)[C@@H](O)[C@H](O)[C@H]1O)Cc1ccc2c(c1)OCO2 | 62% | 59.2% | inactive | 58% | 58.3% |  |  | 
O=C1O[C@H]([C@@H](O)CO)C(O)=C1O [ASCORBIC ACID] | 58.5% | 55.6% |  | 54.1% | 58% | 59.3 µM | 24.7 µM | 
COc1cc([C@H]2O[C@H](c3ccc4c(c3)OCO4)[C@@H](C)[C@H]2C)ccc1O |  |  |  |  |  | 44.5 µM | 23.3 µM | Dose-dependent effect
COc1ccc([C@H](OC(=O)c2ccc3c(c2)OCO3)[C@H](C)C(C)=O)cc1OC |  |  | inactive |  |  |  |  | 
COc1cc(C[C@H](C)[C@H](C)Cc2ccc3c(c2)OCO3)ccc1O [AUSTROBAILIGNAN 6] | 61.8% | 61.5% |  | 57% | 64.4% | 75.1 µM | 33.2 µM | Dose-dependent effect
COc1ccc([C@H]2O[C@H](c3ccc4c(c3)OCO4)[C@@H](C)[C@H]2C)cc1OC | 58.6% | 58.1% | inactive | 58.2% | 60.4% |  |  | 
COc1cc(C[C@@H](C)[C@@H](C)Cc2ccc(O)c(OC)c2)ccc1O [MESODIHYDROGUAIARETIC ACID] | 69.2% | 63.8% |  | 62.2% | 68.3% | 34.6 µM | 15.7 µM | Dose-dependent effect
COc1cc([C@@H]2c3cc(OC)c(O)cc3C=C(C)[C@H]2C)ccc1O | 62.1% | 60.7% |  | 58.6% | 65.2% | 83.4 µM | 37.5 µM | Dose-dependent effect
Cc1c(C)c2c(c(C)c1O)CCC(C)(C(=O)O)O2 (stereo unspecified) |  |  | Active |  |  |  |  | 
OC[C@H](Cc1ccc2c(c1)OCO2)[C@H](CO[C@@H]1O[C@H](CO)[C@@H](O)[C@H](O)[C@H]1O)Cc1ccc2c(c1)OCO2 | 63.1% | 64% | inactive | 65% | 65.2% |  |  | 
COc1ccc(C(=O)O[C@@H](c2ccc3c(c2)OCO3)[C@H](C)C(C)=O)cc1OC | 68.9% | 65.4% | inactive | 58.3% | 66.8% |  |  | 
COc1ccc(C[C@@H](C)[C@@H](C)Cc2ccc3c(c2)OCO3)cc1OC | 61.1% | 62.2% | inactive | 58.1% | 61.9% |  |  | 
COc1cc([C@H]2c3cc4c(cc3C[C@@H](C)[C@@H]2C)OCO4)ccc1O | 60.5% | 59.9% |  | 57.7% | 60.5% | 360 µM | 181 µM | Dose-dependent effect
COc1ccc([C@H]2c3cc4c(cc3C[C@@H](C)[C@@H]2C)OCO4)cc1OC | 59.8% | 58.2% | inactive | 57.4% | 58.7% |  |  | 
VITAMIN E |  |  |  |  |  | 62.1 µM | 26.9 µM | 

— ChEMBL document CHEMBL3286204, “Lignans from the fruit of Schisandra glaucescens with antioxidant and neuroprotective properties” (J Nat Prod, 2014)
